Active and inactive are the calls of the source. The calls are words filed in the database; no cut-off is given here.
Experiments:
[1] = Inhibition of porcine brain tubulin polymerization measured over 30 mins; parameters: species or system Sus scrofa
HeLa [2] = assay: Cell cycle arrest in human HeLa cells assessed as accumulation at G2/M phase after 6 to 24 hrs by propidium iodide staining based flow cytometric analysis; format: functional
Procedure, shortened: (§1)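 HepG2 and HeLa cells were exposed to 0, 0.020, 0.040, 0.060, 0.080 or 0.10 µM for 6, 12 or 24 h. DNA content was stained with propidium iodide and analysed by flow cytometry to give the percentage of cells in G0/G1, S and G2/M phases; sub-G1 cells were also recorded.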

HeLa [3] = assay: Cell cycle arrest in human HeLa cells assessed as accumulation at G2/M phase at 0.020 uM after 24 hrs by propidium iodide staining based flow cytometric analysis (reference value: 17.72%); format: functional; procedure, shortened: as §1
HeLa [4] = assay: Cell cycle arrest in human HeLa cells assessed as accumulation at G0/G1 phase at 0.060 uM after 24 hrs by propidium iodide staining based flow cytometric analysis (reference value: 66.26%); format: functional; procedure, shortened: as §1
HeLa [5] = assay: Cell cycle arrest in human HeLa cells assessed as accumulation at G2/M phase at 0.060 uM after 24 hrs by propidium iodide staining based flow cytometric analysis (reference value: 17.72%); format: functional; procedure, shortened: as §1
HepG2 [6] = assay: Cell cycle arrest in human HepG2 cells assessed as accumulation at S phase at 0.020 uM after 24 hrs by propidium iodide staining based flow cytometric analysis (reference value: 20.40%); format: functional; procedure, shortened: as §1
HepG2 [7] = assay: Cell cycle arrest in human HepG2 cells assessed as accumulation at G2/M phase at 0.020 uM after 24 hrs by propidium iodide staining based flow cytometric analysis (reference value: 20.17%); format: functional; procedure, shortened: as §1
HepG2 [8] = assay: Cell cycle arrest in human HepG2 cells assessed as accumulation at G0/G1 phase at 0.060 uM after 24 hrs by propidium iodide staining based flow cytometric analysis (reference value: 55.63%); format: functional; procedure, shortened: as §1
HepG2 [9] = assay: Cell cycle arrest in human HepG2 cells assessed as accumulation at G0/G1 phase at 0.10 uM after 24 hrs by propidium iodide staining based flow cytometric analysis (reference value: 55.63%); format: functional; procedure, shortened: as §1
HeLa [10] = assay: Induction of apoptosis in human HeLa cells assessed as late apoptotic cells at 0.040 uM after 24 hrs by Annexin V-FITC/propidium iodide staining based flow cytometric analysis (reference value: 4.98%); format: functional
Procedure, shortened: (§2)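 HepG2 and HeLa cells were exposed to 0, 0.02, 0.040, 0.060, 0.080 and 0.10 µM for 6, 12 and 24 h. Cells were double-stained with Annexin V-FITC/PI and read by flow cytometry. Apoptotic rate was the percentage of FITC-positive cells, counting early plus late apoptotic.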

HeLa [11] = assay: Induction of apoptosis in human HeLa cells assessed as necrotic cells at 0.040 uM after 24 hrs by Annexin V-FITC/propidium iodide staining based flow cytometric analysis (reference value: 0.242%); format: functional; procedure, shortened: as §2
HeLa [12] = assay: Induction of apoptosis in human HeLa cells assessed as early apoptotic cells at 0.060 uM after 24 hrs by Annexin V-FITC/propidium iodide staining based flow cytometric analysis (reference value: 6.17%); format: functional; procedure, shortened: as §2
HeLa [13] = assay: Induction of apoptosis in human HeLa cells assessed as late apoptotic cells at 0.080 uM after 24 hrs by Annexin V-FITC/propidium iodide staining based flow cytometric analysis (reference value: 4.98%); format: functional; procedure, shortened: as §2
HeLa [14] = assay: Induction of apoptosis in human HeLa cells assessed as early apoptotic cells at 0.10 uM after 24 hrs by Annexin V-FITC/propidium iodide staining based flow cytometric analysis (reference value: 6.17%); format: functional; procedure, shortened: as §2
HeLa [15] = assay: Induction of apoptosis in human HeLa cells assessed as viable cells at 0.10 uM after 24 hrs by Annexin V-FITC/propidium iodide staining based flow cytometric analysis (reference value: 88.6%); format: functional; details: read-out: Activity; procedure, shortened: as §2
HepG2 [16] = assay: Induction of apoptosis in human HepG2 cells assessed as viable cells at 0.020 uM after 24 hrs by Annexin V-FITC/propidium iodide staining based flow cytometric analysis (reference value: 94.5%); format: functional; details: HepG2, 24 h, read-out: Activity; procedure, shortened: as §2
HepG2 [17] = assay: Induction of apoptosis in human HepG2 cells assessed as late apoptotic cells at 0.040 uM after 24 hrs by Annexin V-FITC/propidium iodide staining based flow cytometric analysis (reference value: 2.93%); format: functional; procedure, shortened: as §2
HepG2 [18] = assay: Induction of apoptosis in human HepG2 cells assessed as necrotic cells at 0.040 uM after 24 hrs by Annexin V-FITC/propidium iodide staining based flow cytometric analysis (reference value: 0.270%); format: functional; procedure, shortened: as §2
HepG2 [19] = assay: Induction of apoptosis in human HepG2 cells assessed as viable cells at 0.040 uM after 24 hrs by Annexin V-FITC/propidium iodide staining based flow cytometric analysis (reference value: 94.5%); format: functional; details: HepG2, 24 h, read-out: Activity; procedure, shortened: as §2
HepG2 [20] = assay: Induction of apoptosis in human HepG2 cells assessed as viable cells at 0.060 uM after 24 hrs by Annexin V-FITC/propidium iodide staining based flow cytometric analysis (reference value: 94.5%); format: functional; details: HepG2, 24 h, read-out: Activity; procedure, shortened: as §2
HepG2 [21] = assay: Induction of apoptosis in human HepG2 cells assessed as early apoptotic cells at 0.080 uM after 24 hrs by Annexin V-FITC/propidium iodide staining based flow cytometric analysis (reference value: 2.31%); format: functional; procedure, shortened: as §2
HepG2 [22] = assay: Induction of apoptosis in human HepG2 cells assessed as necrotic cells at 0.10 uM after 24 hrs by Annexin V-FITC/propidium iodide staining based flow cytometric analysis (reference value: 0.270%); format: functional; procedure, shortened: as §2
HeLa [23] = assay: Antitumor activity against human HeLa cells xenografted in nude mouse assessed as tumor weight at 20 mg/kg, ip after 14 days (reference value: 1.54 g); format: functional
HeLa [24] = assay: Antitumor activity against human HeLa cells xenografted in nude mouse assessed as loose and irregular arrangement of tumor cells at 10 to 20 mg/kg, ip after 14 days by hematoxylin and eosin staining based microscopic analysis; format: functional, organism-based
Procedure, shortened: (§3)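 Excised tumours and heart, liver, kidney and spleen were H&E-stained and examined microscopically. Tumour scoring covered cell arrangement and necrosis. Organ scoring covered inflammatory infiltration, edema, necrosis and cell morphology.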

Mus musculus [25] = assay: Nephrotoxicity in nude mouse xenografted with human HeLa cells assessed as cellular inflammatory infiltration in kidney at 10 to 20 mg/kg, ip after 14 days by hematoxylin and eosin staining based microscopic analysis; format: toxicity, organism-based; details: in vivo, 336 h
Mus musculus [26] = assay: Cardiotoxicity in nude mouse xenografted with human HeLa cells assessed as edema in heart at 10 to 20 mg/kg, ip after 14 days by hematoxylin and eosin staining based microscopic analysis; format: toxicity, organism-based; details: in vivo, 336 h; procedure, shortened: as §3
Mus musculus [27] = assay: Hepatotoxicity in nude mouse xenografted with human HeLa cells assessed as necrosis in liver at 10 to 20 mg/kg, ip after 14 days by hematoxylin and eosin staining based microscopic analysis; format: toxicity, organism-based; details: in vivo, 336 h
Procedure, shortened: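 HeLa xenograft nude mice with tumours near 100 mm³, randomised to four groups of 28 mice in total. Dosing was intraperitoneal: vehicle, CA-4 10 mg/kg, or test compound at 10 or 20 mg/kg, continued for 14 days. Heart, liver, kidney and spleen were then H&E-stained and examined for inflammatory infiltration, edema, necrosis and cell morphology.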

Mus musculus [28] = assay: Toxicity in nude mouse xenografted with human HeLa cells assessed as necrosis in spleen at 10 to 20 mg/kg, ip after 14 days by hematoxylin and eosin staining based microscopic analysis; format: organism-based; details: in vivo, 336 h
Mus musculus [29] = assay: Toxicity in nude mouse xenografted with human HeLa cells assessed as ulceration at 10 to 20 mg/kg, ip after 14 days; format: organism-based; details: in vivo, 336 h

With `COc1cccc(C2=NN(C(=O)c3ccc(C)nc3)C(c3cn(C)c4ccc(OC)cc34)C2)c1` (centres undefined) the IC50 [1] was 1.6 µM, the Activity (HeLa [2]) was “Dose-dependent effect” and the Activity (HeLa [3]) was 21.23%. It also gave an Activity (HeLa [4]) of 8.57%, an Activity (HeLa [5]) of 65.43% and an Activity (HepG2 [6]) of 19.81%. For the same compound, the Activity (HepG2 [7]) was 24.3%, the Activity (HepG2 [8]) was 15.79% and the Activity (HepG2 [9]) was 8.57%. For the same compound, the Activity (HeLa [10]) was 3.95%, the Activity (HeLa [11]) was 0.512% and the Activity (HeLa [12]) was 26.1%. It also gave an Activity (HeLa [13]) of 7.03%, an Activity (HeLa [14]) of 32.8% and a viability at 0.1 µM (HeLa [15]) of 58.2%. For the same compound, the viability at 0.02 µM (HepG2 [16]) was 92.9%, the Activity (HepG2 [17]) was 6.24% and the Activity (HepG2 [18]) was 2.2%. The viability at 0.04 µM (HepG2 [19]) was 84.2%, the viability at 0.06 µM (HepG2 [20]) was 85.7% and the Activity (HepG2 [21]) was 9.61%. The Activity (HepG2 [22]) was 2.46%, the Activity (HeLa [23]) was 0.53 g and the Activity (HeLa [24]) was “Active”. The Activity (Mus musculus [25]) was “Non-Toxic”, the Activity (Mus musculus [26]) was “Non-Toxic” and the Activity (Mus musculus [27]) was “Non-Toxic”. The Activity (Mus musculus [28]) was “Non-Toxic” and the Activity (Mus musculus [29]) was “Non-Toxic”.

Source: ChEMBL document CHEMBL4270573, “Novel nicotinoyl pyrazoline derivates bearing N-methyl indole moiety as antitumor agents: Design, synthesis and evaluation” (Eur J Med Chem, 2018)
